Results published in paper PMC2921709 (ChemMedChem, 2010).
Read-outs that look alike come from different tables or passages of the source.

What was measured:
[1] = test system: HL-60; experiment: MTT growth inhibition, HL-60 promyelocytic leukemia cells; type: cell-based, human; conditions: read-out: GI50 HL-60
Method in brief: (§1)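 Cells seeded at 8 × 10^3 per well in 96-well plates and held 18 h at 37 °C, 5% CO2. Medium then replaced with test compound in complete medium at various concentrations for 72 h continuous exposure. Viability read by MTT. GI50 is the concentration giving 50% proliferation inhibition, from dose–response curves; mean ± SE of ≥3 independent experiments. Media: leukemia lines in RPMI-1640; solid-tumour lines in DMEM with penicillin G 115 U mL−1, streptomycin and 10% FBS.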

[2] = test system: HeLa; experiment: MTT growth inhibition, HeLa cervix carcinoma cells; type: cell-based, human; conditions: read-out: GI50 HeLa
Method in brief: as §1

[3] = test system: Hep G2; experiment: MTT growth inhibition, HepG2 hepatoma cells; type: cell-based, human; conditions: read-out: GI50 Hep G2
Method in brief: as §1

[4] = test system: panel of human tumor cell lines; experiment: MTT growth inhibition, whole panel of human tumor cell lines; type: cell-based; conditions: 72 h, read-out: GI50, all cell lines tested
Method in brief: as §1

[5] = test system: K562; experiment: MTT growth inhibition, K562 chronic myelogenous leukemia cells; type: cell-based, human; conditions: read-out: GI50 K562
Method in brief: as §1

[6] = test system: ML2; experiment: MTT growth inhibition, ML-2 myeloid leukemia cells; type: cell-based, human; conditions: read-out: GI50 ML2
Method in brief: as §1

[7] = test system: ARO; experiment: MTT growth inhibition, ARO anaplastic thyroid cells; type: cell-based, human; conditions: read-out: GI50 ARO
Method in brief: as §1

[8] = test system: HT-29; experiment: MTT growth inhibition, HT-29 colon adenocarcinoma cells; type: cell-based, human; conditions: read-out: GI50 HT-29
Method in brief: as §1

[9] = test system: MCF-7; experiment: MTT growth inhibition, MCF-7 breast adenocarcinoma cells; type: cell-based, human; conditions: read-out: GI50 MCF-7; 72 h exposure, MTT; mean ± SE
Method in brief: as §1

[10] = test system: RS 4;11; experiment: MTT growth inhibition, RS 4; type: cell-based, human; conditions: read-out: GI50 RS 4;11; 72 h exposure, MTT; mean ± SE
Method in brief: as §1

[11] = test system: Bovine brain tubulin (colchicine site); experiment: Inhibition of [3H]colchicine binding to tubulin; conditions: tubulin 1 μM, [3H]colchicine 5 μM
[12] = test system: Jurkat; experiment: MTT growth inhibition, Jurkat T-leukemia cells; type: cell-based, human; conditions: read-out: GI50 Jurkat; 72 h exposure, MTT; mean ± SE
Method in brief: as §1

[13] = test system: Bovine brain tubulin; experiment: Inhibition of tubulin polymerization; type: biochemical; conditions: read-out: Tubulin Assembly IC50; tubulin 10 μM; 20 min incubation; ± SD
[14] = test system: IGROV; experiment: MTT growth inhibition, IGROV ovarian cancer cells; type: cell-based, human; conditions: read-out: GI50 IGROV; 72 h exposure, MTT; mean ± SE
Method in brief: as §1

[15] = Homo sapiens, Thyroid cell, 72 h

| GI50 ([1]; Homo sapiens, HL-60, 72 h) [µM] | GI50 ([2]; Homo sapiens, HeLa, 72 h) [µM] | GI50 ([3]; Homo sapiens, HepG2, 72 h) [µM] | GI50 [4] [µM] | GI50 ([5]; Homo sapiens, K562, 72 h) [µM] | GI50 ([6]; Homo sapiens, ML-2, 72 h) [µM] | GI50 ([8]; Homo sapiens, HT-29, 72 h) [µM] | GI50 ([1]; 72 h exposure, MTT, mean ± SE) [µM] | GI50 ([2]; 72 h exposure, MTT, mean ± SE) [µM] | GI50 ([3]; 72 h exposure, MTT, mean ± SE) [µM] | GI50 ([5]; 72 h exposure, MTT, mean ± SE) [µM] | GI50 ([6]; 72 h exposure, MTT, mean ± SE) [µM] | GI50 ([8]; 72 h exposure, MTT, mean ± SE) [µM] | SMILES | GI50 [7, 15] [µM] | GI50 ([7]; 72 h exposure, MTT, mean ± SE) [µM] | also measured |
| --- | --- | --- | --- | --- | --- | --- | --- | --- | --- | --- | --- | --- | --- | --- | --- | --- |
| > 50 | > 50 | > 50 | > 50 | > 50 | > 50 | > 50 | – | – | – | – | – | – | O=c1c(-c2ccccc2)c[nH]c2ccc3[nH]ccc3c12 [Compound 33, 8-Phenyl-3H-pyrrolo[3,2-f]quinolin-9(6H)-one] | > 50 | – | – |
| > 50 | > 50 | > 50 | > 50 | > 50 | > 50 | > 50 | – | – | – | – | – | – | CCn1ccc2c3c(=O)c(-c4ccccc4)c[nH]c3ccc21 [Compound 34, 3-Ethyl-8-phenyl-3H-pyrrolo[3,2-f]quinolin-9(6H)-one] | > 50 | – | – |
| – | – | – | – | – | – | – | > 50 | > 50 | > 50 | > 50 | > 50 | > 50 | O=c1c(-c2ccccc2)c[nH]c2ccc3c(ccn3CC3CC3)c12 [Compound 35] | – | > 50 | – |
| > 50 | > 50 | > 50 | – | > 50 | > 50 | > 50 | – | – | – | – | – | – | CCn1ccc2c3c(=O)c(-c4cccc(OC)c4)c[nH]c3ccc21 [Compound 36, 3-Ethyl-8-(3-methoxyphenyl)-3H-pyrrolo[3,2-f]quinolin-9(6H)-one] | > 50 | – | – |
| > 50 | > 50 | > 50 | – | > 50 | > 50 | > 50 | – | – | – | – | – | – | CCn1ccc2c3c(=O)c(-c4ccc(Br)cc4)c[nH]c3ccc21 [Compound 37, 8-(4-Bromophenyl)-3-ethyl-3H-pyrrolo[3,2-f]quinolin-9(6H)-one] | > 50 | – | – |
| – | – | – | – | – | – | – | 0.0005 ± 2e-05 | 0.01 ± 0.008 | 0.05 ± 0.01 | 0.001 ± 0.0001 | 0.001 ± 0.0003 | 0.03 ± 0.01 | CCn1ccc2c3c(=O)cc(-c4ccccc4)[nH]c3ccc21 [Compound 38, 3-ethyl-7-PPyQ, reference compound] | – | 0.03 ± 0.01 | GI50 [9]: 0.04 ± 0.01 µM; GI50 [10]: 0.002 ± 0.0003 µM; Colchicine Binding Inhibition [%], 1 μM ([11]; compound 1 μM): 34 ± 2%; Colchicine Binding Inhibition [%], 5 μM ([11]; compound 5 μM): 73 ± 0.7%; GI50 [12]: 0.0005 ± 2e-05 µM; IC50 [13]: 0.57 ± 0.02 µM; GI50 [14]: 0.06 ± 0.01 µM |
